Converted amounts (≈) assume the structure as drawn.
Experiments:
Type in all cases: functional
Haemophilus influenzae [1] = experiment: Antibacterial activity against Haemophilus influenzae group IIb isolates with ftsI gene mutation by broth microdilution method
Outline: (§1)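 Clinical isolates were tested by broth microdilution in Haemophilus test medium following CLSI guidelines, with H. influenzae ATCC 49247 as the QC strain. β-Lactamase was detected by chromogenic nitrocefin test. ftsI was PCR-amplified and sequenced across nt 936–1640 (aa 327–540). Classes: BLNAS (no mechanism), BLNAR (ftsI substitutions), BLPAR (β-lactamase only), BLPACR (both). Agents tested were amoxicillin, amoxicillin-clavulanate (2:1), cefaclor, cefuroxime, cefotaxime and cefixime.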

Haemophilus influenzae [2] = experiment: Antibacterial activity against beta-lactamase positive ampicillin resistant Haemophilus influenzae isolate assessed as percent resistant isolates by broth microdilution method; outline: as §1
Haemophilus influenzae [3] = experiment: Antibacterial activity against Haemophilus influenzae group I isolates with ftsI gene mutation by broth microdilution method; outline: as §1
Haemophilus influenzae [4] = experiment: Antibacterial activity against Haemophilus influenzae group IIc isolates with ftsI gene mutation by broth microdilution method; outline: as §1
Haemophilus influenzae [5] = experiment: Antibacterial activity against beta-lactamase producing amoxicillin-clavulanic acid-resistant Haemophilus influenzae isolate assessed as percent susceptible isolates by broth microdilution method
Outline: (§2)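 Broth microdilution in Haemophilus test medium per CLSI guidelines on clinical isolates, with H. influenzae ATCC 49247 as quality-control strain; β-lactamase production detected by nitrocefin chromogenic cephalosporin test; isolates classed by β-lactamase status and ftsI (PBP 3) sequencing of amino acids 327 to 540. Agents tested: amoxicillin, amoxicillin-clavulanic acid (2:1), cefaclor, cefuroxime, cefotaxime, cefixime.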

Haemophilus influenzae [6] = experiment: Antibacterial activity against Haemophilus influenzae group III-like isolates with ftsI gene mutation by broth microdilution method; outline: as §1
Haemophilus influenzae [7] = experiment: Antibacterial activity against beta-lactamase nonproducing ampicillin susceptible Haemophilus influenzae isolate by broth microdilution method; outline: as §1
Haemophilus influenzae [8] = experiment: Antibacterial activity against beta-lactamase nonproducing ampicillin susceptible Haemophilus influenzae isolate assessed as percent susceptible isolates by broth microdilution method; outline: as §2
Haemophilus influenzae [9] = experiment: Antibacterial activity against beta-lactamase nonproducing ampicillin resistant Haemophilus influenzae isolate assessed as percent susceptible isolates by broth microdilution method; outline: as §1
Haemophilus influenzae [10] = experiment: Antibacterial activity against Haemophilus influenzae group IIa isolates with ftsI gene mutation by broth microdilution method; outline: as §1
Haemophilus influenzae [11] = experiment: Antibacterial activity against beta-lactamase positive ampicillin resistant Haemophilus influenzae isolate by broth microdilution method; outline: as §1
Haemophilus influenzae [12] = experiment: Antibacterial activity against beta-lactamase producing amoxicillin-clavulanic acid-resistant Haemophilus influenzae isolate by broth microdilution method; outline: as §1
Haemophilus influenzae [13] = experiment: Antibacterial activity against beta-lactamase nonproducing ampicillin susceptible Haemophilus influenzae isolate assessed as percent resistant isolates by broth microdilution method; outline: as §1
Haemophilus influenzae [14] = experiment: Antibacterial activity against beta-lactamase nonproducing ampicillin resistant Haemophilus influenzae isolate assessed as percent resistant isolates by broth microdilution method; outline: as §1
Haemophilus influenzae [15] = experiment: Antibacterial activity against beta-lactamase nonproducing ampicillin resistant Haemophilus influenzae isolate by broth microdilution method; outline: as §1
Haemophilus influenzae [16] = experiment: Antibacterial activity against Haemophilus influenzae group IId isolates with ftsI gene mutation by broth microdilution method; outline: as §1
Haemophilus influenzae [17] = experiment: Antibacterial activity against beta-lactamase producing amoxicillin-clavulanic acid-resistant Haemophilus influenzae isolate assessed as percent resistant isolates by broth microdilution method; outline: as §1

Compound | MIC50 (Haemophilus influenzae [1]) | MIC90 (Haemophilus influenzae [1]) | Activity (Haemophilus influenzae [2]) | MIC50 (Haemophilus influenzae [3]) | MIC90 (Haemophilus influenzae [3]) | MIC50 (Haemophilus influenzae [4]) | MIC90 (Haemophilus influenzae [4]) | Activity (Haemophilus influenzae [5]) | MIC50 (Haemophilus influenzae [6]) | MIC90 (Haemophilus influenzae [6]) | MIC50 (Haemophilus influenzae [7]) | MIC90 (Haemophilus influenzae [7]) | Activity (Haemophilus influenzae [8]) | Activity (Haemophilus influenzae [9]) | MIC50 (Haemophilus influenzae [10]) | MIC90 (Haemophilus influenzae [10]) | MIC90 (Haemophilus influenzae [11]) | MIC50 (Haemophilus influenzae [12]) | MIC90 (Haemophilus influenzae [12]) | Activity (Haemophilus influenzae [13]) | other results
C=CC1=C(C(=O)O)N2C(=O)[C@@H](NC(=O)/C(=N\OCC(=O)O)c3csc(N)n3)[C@H]2SC1 [CEFIXIME] | 0.06 µg/mL (≈ 0.132 µM) | 0.12 µg/mL (≈ 0.265 µM) | 0% | 0.06 µg/mL (≈ 0.132 µM) | 0.12 µg/mL (≈ 0.265 µM) | 0.06 µg/mL (≈ 0.132 µM) | 0.12 µg/mL (≈ 0.265 µM) | 100% | 1 µg/mL (≈ 2.21 µM) | 4 µg/mL (≈ 8.82 µM) | 0.06 µg/mL (≈ 0.132 µM) | 0.06 µg/mL (≈ 0.132 µM) | 100% | 99% | 0.06 µg/mL (≈ 0.132 µM) | 0.25 µg/mL (≈ 0.551 µM) | 0.06 µg/mL (≈ 0.132 µM) | 0.06 µg/mL | 0.12 µg/mL | 0% | MIC (Haemophilus influenzae [3]): 0.06 µg/mL (≈ 0.132 µM); MIC50 (Haemophilus influenzae [11]): ≤ 0.01 µg/mL; Activity (Haemophilus influenzae [14]): 1%; MIC50 (Haemophilus influenzae [15]): 0.06 µg/mL (≈ 0.132 µM); MIC90 (Haemophilus influenzae [15]): 0.25 µg/mL (≈ 0.551 µM); MIC50 (Haemophilus influenzae [16]): 0.06 µg/mL (≈ 0.132 µM); MIC90 (Haemophilus influenzae [16]): 0.12 µg/mL (≈ 0.265 µM); Activity (Haemophilus influenzae [17]): 0%
CO/N=C(\C(=O)N[C@@H]1C(=O)N2C(C(=O)O)=C(COC(C)=O)CS[C@H]12)c1csc(N)n1 [CEFOTAXIME] | 0.06 µg/mL (≈ 0.132 µM) | 0.12 µg/mL (≈ 0.263 µM) | 0% | 0.03 µg/mL (≈ 0.0659 µM) | 0.12 µg/mL (≈ 0.263 µM) | 0.06 µg/mL (≈ 0.132 µM) | 0.12 µg/mL (≈ 0.263 µM) | 100% | 0.5 µg/mL (≈ 1.1 µM) | 4 µg/mL (≈ 8.78 µM) | ≤ 0.01 µg/mL | 0.06 µg/mL (≈ 0.132 µM) | 100% | 99% | 0.06 µg/mL (≈ 0.132 µM) | 0.25 µg/mL (≈ 0.549 µM) | 0.06 µg/mL (≈ 0.132 µM) | 0.03 µg/mL | 0.06 µg/mL | 0% | MIC (Haemophilus influenzae [7]): ≤ 0.01 µg/mL; Activity (Haemophilus influenzae [14]): 1%; MIC50 (Haemophilus influenzae [15]): 0.06 µg/mL (≈ 0.132 µM); MIC90 (Haemophilus influenzae [15]): 0.25 µg/mL (≈ 0.549 µM); MIC50 (Haemophilus influenzae [16]): 0.03 µg/mL (≈ 0.0659 µM); MIC90 (Haemophilus influenzae [16]): 0.12 µg/mL (≈ 0.263 µM); Activity (Haemophilus influenzae [17]): 0%
CO/N=C(\C(=O)N[C@@H]1C(=O)N2C(C(=O)O)=C(COC(N)=O)CS[C@H]12)c1ccco1 [CEFUROXIME] | 2 µg/mL (≈ 4.71 µM) | 2 µg/mL (≈ 4.71 µM) | 0% | 0.5 µg/mL (≈ 1.18 µM) | 2 µg/mL (≈ 4.71 µM) | 2 µg/mL (≈ 4.71 µM) | 2 µg/mL (≈ 4.71 µM) | 100% | 4 µg/mL (≈ 9.43 µM) | 8 µg/mL (≈ 18.9 µM) | 0.5 µg/mL (≈ 1.18 µM) | 1 µg/mL (≈ 2.36 µM) | 100% | 98% | 2 µg/mL (≈ 4.71 µM) | 4 µg/mL (≈ 9.43 µM) | 1 µg/mL (≈ 2.36 µM) | 1 µg/mL | 2 µg/mL | 0% | MIC (Haemophilus influenzae [3]): 0.5 µg/mL (≈ 1.18 µM); MIC50 (Haemophilus influenzae [11]): 1 µg/mL (≈ 2.36 µM); Activity (Haemophilus influenzae [14]): 2%; MIC50 (Haemophilus influenzae [15]): 2 µg/mL (≈ 4.71 µM); MIC90 (Haemophilus influenzae [15]): 4 µg/mL (≈ 9.43 µM); MIC (Haemophilus influenzae [16]): 0.5 µg/mL (≈ 1.18 µM); MIC50 (Haemophilus influenzae [16]): 0.5 µg/mL (≈ 1.18 µM); MIC90 (Haemophilus influenzae [16]): 4 µg/mL (≈ 9.43 µM); Activity (Haemophilus influenzae [17]): 0%
